{"data": "Measurements pooled from the literature", "target": "Serine/threonine-protein kinase Nek6 (NEK6, Homo sapiens, UniProt Q9HC98)", "note": "Lines come from different studies, so protocols differ."}
{"Compound": "C[C@@H](c1ccc(-n2cnc3c(N)ncnc32)cc1)N1CCc2nn(C)c(Cc3ccccc3)c2C1=O", "test": "binding, competition with immobilised ligand", "setting": "0.1 µM", "remaining binding": "90%"}
{"Compound": "O=C(NCC1CCOCC1)c1n[nH]cc1NC(=O)c1c(F)cccc1F", "test": "binding, competition with immobilised ligand", "setting": "1 µM", "remaining binding": "90%"}
{"Compound": "CCC(=O)N[C@H]1CC[C@@H](C(=O)N(C)c2ccc(-c3nc4ccccc4o3)cc2)C1", "test": "cell-free assay, competition with immobilised ligand", "setting": "1 µM", "remaining binding": "85%"}
{"Compound": "Cc1cnn2ncc(-c3ccnc(N(C)C)n3)c2c1", "test": "binding", "setting": "1 µM", "remaining binding": "100%"}
{"Compound": "Cc1cnc(Nc2ccc(C(=O)N3CCC(N4CCCC4)CC3)cc2)nc1-c1cc2ccccc2s1", "test": "binding, competition with immobilised ligand", "setting": "1 µM", "remaining binding": "10%"}
{"Compound": "COc1cnc(Nc2cccc(S(N)(=O)=O)c2)nc1N1CCN(c2ccccc2)CC1", "test": "binding, competition with immobilised ligand", "setting": "1 µM", "remaining binding": "100%"}
{"Compound": "C[C@H]1CCN(c2nccc(-c3cnn4ncccc34)n2)C1", "test": "binding", "setting": "1 µM", "remaining binding": "100%"}
{"Compound": "CCCOc1ccc([C@@H]2[C@@H](C(=O)O)[C@H](c3ccc4c(c3)OCO4)CN2CC(=O)Nc2c(CC)cccc2CC)cc1", "test": "cell-free assay, competition with immobilised ligand", "setting": "1 µM", "remaining binding": "92%"}
{"Compound": "CCN1CCN(Cc2ccc(C(=O)Nc3ccc(C)c(Oc4ccc5c(c4)CC(=O)N5)c3)cc2C(F)(F)F)CC1", "test": "binding, competition with immobilised ligand", "setting": "1 µM", "remaining binding": "100%"}
{"Compound": "COc1ccc2c(O[C@@H]3C[C@H]4C(=O)N[C@]5(C(=O)O)CC5/C=C\\CCCCC[C@H](NC(=O)OC5CCCC5)C(=O)N4C3)cc(-c3csc(NC(=O)C(C)C)n3)nc2c1C (stereo partly shown)", "test": "cell-free assay, competition with immobilised ligand", "setting": "1 µM", "remaining binding": "98%"}
{"Compound": "c1cncc(-c2cccc(Nc3nccc(NC4CCCCC4)n3)c2)c1", "test": "binding, competition with immobilised ligand", "setting": "10 µM", "remaining binding": "71%"}
{"Compound": "COc1ccnn2ncc(-c3ccnc(N(C)C)n3)c12", "test": "binding", "setting": "1 µM", "remaining binding": "100%"}
{"Compound": "CC1=C(C#N)[C@@H](c2ccc3[nH]nc(C)c3c2)C(C#N)=C(c2ccc(Cl)cc2)N1", "test": "cell-free assay, competition with immobilised ligand", "setting": "1 µM", "remaining binding": "100%"}
{"Compound": "FC(F)(F)Oc1cccc(-c2cnc3ccc(-c4ccncc4)nn23)c1", "test": "cell-free assay, competition with immobilised ligand", "setting": "5 µM", "remaining binding": "85%"}
{"Compound": "COc1ncc2cc3ccccc3nc2c1C#N", "test": "cell-free assay, competition with immobilised ligand", "setting": "5 µM", "remaining binding": "100%"}
{"Compound": "CCc1ccccc1C(=O)Nc1n[nH]c2c(C)c(F)c(C3C(C#N)=C(C)N(C)C(C)=C3C#N)cc12", "test": "cell-free assay, competition with immobilised ligand", "setting": "1 µM", "remaining binding": "75%"}
{"Compound": "CN(C)c1ncc(F)c(-c2cnn3ncccc23)n1", "test": "binding", "setting": "1 µM", "remaining binding": "99%"}
{"Compound": "C[C@@H](c1cccc(C#N)c1)n1cc(Cl)cc(C(N)=O)c1=N", "test": "cell-free assay, competition with immobilised ligand", "setting": "1 µM", "remaining binding": "79%"}
{"Compound": "N[C@@H]1CCN(c2nccc(-c3cnn4ncccc34)n2)C1", "test": "binding", "setting": "1 µM", "remaining binding": "100%"}
{"Compound": "O=C(NCCCN1CCOCC1)c1ccc(Nc2nccc(-c3cc4ccccc4s3)n2)cc1", "test": "binding, competition with immobilised ligand", "setting": "1 µM", "remaining binding": "81%"}
{"Compound": "F[C@@H]1CCN(c2nccc(-c3cnn4ncccc34)n2)C1", "test": "binding", "setting": "1 µM", "remaining binding": "100%"}
{"Compound": "O=C(NCCCN1CCOCC1)c1ccc(Nc2ncc(Cl)c(-c3ccc(Cl)s3)n2)cc1", "test": "binding, competition with immobilised ligand", "setting": "1 µM", "remaining binding": "2.5%"}
